# Results collected from several papers.
# Protocols differ between the studies behind these lines.
# Target: G protein-coupled receptor kinase 5 (GRK5, Homo sapiens, UniProt P34947)
Structure (SMILES),assay,setting,quantity,value
CCCOc1ccc(OC)c(F)c1C(=O)c1ccc(C(=O)N[C@@H]2CNC[C@H]2NC(=O)c2ccc3[nH]ncc3c2)cc1,"enzyme activity, inhibitor",10 µM,remaining activity,114%
Cc1cc(NC(=O)c2cccc3cc(-c4cccc5[nH]nc(N)c45)ccc23)ccc1F,"enzyme activity, inhibitor",0.1 µM,activity vs control,112%
COc1cc2ncnc(Nc3ccc(Oc4ccccc4)cc3C)c2cc1OC,"enzyme activity, inhibitor",1 µM,inhibition,-2%
CNC(=O)c1cc(Oc2ccc(NC(=O)Nc3ccc(Cl)c(C(F)(F)F)c3)cc2)ccn1,"enzyme activity, inhibitor",0.3 µM,inhibition,7%
Cc1ccc(NC(=O)c2ccc(C)c(C(F)(F)F)c2)cc1C#Cc1nn(C2CCC(O)CC2)c2ncnc(N)c12 (centres unmarked),cell-free assay,10 µM,remaining signal,99%
O=C(Nc1cnn(-c2csc(C(=O)NC3COC3)c2)c1)Nc1ccccc1Cl,"enzyme activity, inhibitor",5 µM,remaining activity,98%
N#CCCc1ccc2c(c1)-c1[nH]c3ccc([N+](=O)[O-])cc3c1CC(=O)N2,cell-free assay,0.5 µM,remaining signal,103%
CCCS(=O)(=O)Nc1ccc(F)c(C(=O)c2c[nH]c3ncc(-c4ccc(Cl)cc4)cc23)c1F,"enzyme activity, inhibitor",1 µM,inhibition,< 10%
CC(C)(O)[C@H]1CC[C@H](Nc2ccc3ncc(-c4cccc(C(F)(F)F)c4)n3n2)CC1,"enzyme activity, inhibitor",1 µM,remaining activity,95.1%
CC(C)(C)c1nc2c(s1)c1nc(N)ncc1c1ccc(NS(=O)(=O)c3c(F)cccc3F)c(F)c12,"enzyme activity, inhibitor, radiometric",1 µM,remaining activity,84%
COc1cc(Cl)c(C(=O)N[C@@H](CN[C@H]2CC[C@@H](N)CC2)Cc2ccc(C#N)cc2)cc1-c1ccc(CN[C@H](C)c2ccc(C)cc2)o1,"enzyme activity, inhibitor",1 µM,remaining activity,99%
CCN(CC)c1ccc(C2=NNC(=O)CC2C)cc1[N+](=O)[O-] (centres unmarked),"enzyme activity, inhibitor",10 µM,remaining activity,103%
Cc1sc(C(=O)NC2COC2)cc1-n1cc(NC(=O)Nc2c(F)cccc2Cl)cn1,"enzyme activity, inhibitor",10 µM,remaining activity,113%
COc1cc2ncnc(Nc3ccc(Oc4ccccc4)c(C)c3C)c2cc1OC,"enzyme activity, inhibitor",1 µM,inhibition,0%
Cc1ccc(Nc2nccc(N(C)c3ccc4c(C)n(C)nc4c3)n2)cc1S(N)(=O)=O,"enzyme activity, inhibitor",10 µM,inhibition,-10%
CC(C)(C)c1nc(-c2cccc(NS(=O)(=O)c3c(F)cccc3F)c2F)c(-c2ccnc(N)n2)s1,"enzyme activity, inhibitor, radiometric",1 µM,remaining activity,85%
O=C1NC(=O)c2cc(Nc3ccc(F)cc3)c(Nc3ccc(F)cc3)cc21,cell-free assay,0.5 µM,remaining signal,101%
Cc1cnc(NC2CCOCC2)nc1-n1cnc(C(=O)NC(CN)c2cc(F)cc(Cl)c2)c1 (centres unmarked),"enzyme activity, inhibitor, radiometric",1 µM,remaining activity,96%
Cc1ccc(C(=O)NCc2ccsc2)cc1C#Cc1cn(C(C)C)c2ncnc(N)c12,"enzyme activity, inhibitor",1 µM,activity vs control,111%
CN1CC(Oc2cnc(C#N)cc2-c2ccn3nc(NC(=O)C4CC4)cc3c2)C1,"enzyme activity, inhibitor",1 µM,inhibition,3%
